Test results from ChEMBL document CHEMBL1124266, “Stereoelectronic factors influencing the biological activity and DNA interaction of synthetic antitumor agents modeled on CC-1065” (J Med Chem, 1988).
The source made the active and inactive calls. The calls are words filed in the database; no cut-off is given here.

Assays:
[1] = Lipophilic/hydrophilic partitioning (RP-TLC); type: ADME; conditions: 2:1 DMF-saline
In short: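 Reverse-phase TLC developed in 2:1 DMF–saline (0.9% NaCl). Plates scanned at 350 nm. R_f values averaged from two to four determinations.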

Nucleic Acid = assay: Induced circular dichroism (ICD), expressed as molar ellipticity, in the presence of calf-thymus DNA; type: functional; conditions: Bos taurus
In short: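 Drug stock (1–4 mg/mL in DMA, DMF or DMSO) injected into calf-thymus DNA (11 × 10⁻⁵ M) in 0.01 M phosphate buffer pH 7.2. Final drug 0.85 × 10⁻⁵ M, base-to-drug ratio 13. Stood 24 h at room temperature before CD spectrum. Value is molar ellipticity at long-wavelength maximum, ca. 350 nm.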

P388 [2] = assay: In vivo optimum dose given on days 1, 5, and 9 to mice implanted intraperitoneally with P388 leukemia cells; type: functional, Mus musculus
In short: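 P388 cells (10⁶/mouse) implanted ip into male BDF1 mice on day 0. Dosing ip on days 1, 5 and 9 in 2% DMA/10% Emulphor 620-P/water vehicle. Six mice per group. Optimum dose given in mg/kg per day, judged by increase in median life span.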

P388 [3] = assay: In vivo % increase in life span of treated animals (OD) over that of control mice bearing tumor, determined against P388 leukemia cells; type: functional, Mus musculus
In short: (§1)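 Male BDF1 mice inoculated ip with 10⁶ P388 cells (tumor passaged in DBA/2 females) on day 0. Drug ip on days 1, 5, 9 in 2% DMA, 10% Emulphor 620-P, water. Six mice per group. %ILS = (median death day treated / median death day untreated control − 1) × 100, at optimum dose. 30-day survivors counted as cured.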

L1210 = assay: In vitro concentration required to inhibit 50% growth of murine L1210 leukemia cells; type: functional; conditions: Mus musculus, read-out: ID50 (the source's name)
In short: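 Mouse L1210 leukemia cells in RPMI 1634 with 5% fetal calf serum, 0.075% sodium bicarbonate, penicillin 0.1 mg/mL and streptomycin 50 μg/mL. Drug aliquots added to tubes, then cells at approximately 5 × 10³ cells/mL. Incubation 37 °C for 3 days; cell number by Coulter counter. ID₅₀ = nM concentration giving 50% growth inhibition.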

P388 [4] = assay: In vivo % increase in life span of treated animals (OD) over that of control mice bearing tumor, determined against P388 leukemia cells; NA=no activity(<20% ILS); type: functional, organism-based; conditions: Mus musculus
In short: (§2)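 P388 leukemia kept by serial passage in female DBA/2 mice. Male BDF1 mice were given 10^6 cells ip on day 0. Drug was given ip on days 1, 5 and 9 in 2% DMA/10% Emulphor 620-P/water, with six mice per group. Optimum dose was in mg/kg per day. %ILS came from the median day of death versus untreated tumor-bearing controls. Mice alive at 30 days were counted as cured.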

Mus musculus [5] = assay: In vivo optimum dose (OD), given on days 1, 5, and 9 to mice bearing P388 leukemia; type: functional; in short: as §2
Mus musculus [6] = assay: In vivo % increase in life span of treated animals (OD) over that of control mice bearing P388 leukemia; type: functional; in short: as §1
[7] = Pseudo-first order rate constant at pH 3 followed spectrophotometrically; type: ADME
In short: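 Acid-catalyzed cyclopropyl ring opening in methanolic buffer at pH 3, tracked by loss of the 344–370 nm absorption band. Residual long-wavelength absorbance at 2 weeks subtracted. Rate from ln(A/A₀) vs time, linear for at least 2 half-lives. Drug 20–120 µM.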

[8] = Pseudo-first order rate constant at pH 3 followed spectrophotometrically; Stable; type: ADME

k [8] | SMILES | Rf [1] | ICD (Nucleic Acid) | OD (P388 [2]) [mg/kg/day] | ILS (P388 [3]) [%] | IC50 (L1210) [nM] | ILS (P388 [4]) | OD (Mus musculus [5]) [mg/kg/day] | ILS (Mus musculus [6]) [%] | k [7]
 | Cc1c[nH]c2c1C13CC1CN(C(=O)c1cc4cc(NC(=O)c5cc6cc(NC(=O)c7ccccc7)ccc6[nH]5)ccc4[nH]1)C3=CC2=O (stereo unspecified) | 0.3 | 0.033 | 0.1 | 77 | 0.01 |  |  |  | 
 | CC1=C(C(=O)N2CC3CC34C2=CC(=O)c2[nH]cc(C)c24)Cc2ccccc21 (stereo unspecified) | 0.39 | 0.004 | 17 |  | 30 | inactive |  |  | 
 | CC(=O)N1CC2CC23C1=CC(=O)c1[nH]cc(C)c13 (stereo unspecified) | 0.9 | 0 | 3 | 45 | 20 |  |  |  | 
 | CCCCCCCCCC(=O)N1CC2CC23C1=CC(=O)c1[nH]cc(C)c13 (stereo unspecified) | 0.07 | 0 | 40 |  | 100 | inactive |  |  | 
 | Cc1c[nH]c2c1C13CC1CN(C(=O)c1ccc[nH]1)C3=CC2=O (stereo unspecified) | 0.7 | 0.01 | 1 | 71 | 2 |  |  |  | 
 | Cc1c[nH]c2c1C13CC1CN(C(=O)c1cc4cc(NC(=O)c5cc6cc(NC(N)=O)ccc6[nH]5)ccc4[nH]1)C3=CC2=O (stereo unspecified) |  | 0.075 | 0.1 | 121 | 0.3 |  |  |  | 
 | Cc1c[nH]c2c1C13CC1CN(C(=O)c1cc4ccccc4o1)C3=CC2=O (stereo unspecified) |  | 0.006 |  |  | 0.04 |  | 0.25 | 110 | 1.1e-05
 | Cc1c[nH]c2c1C13CC1CN(C(=O)c1ccc4ccccc4n1)C3=CC2=O (stereo unspecified) | 0.5 | 0.001 | 6 | 142 | 10 |  |  |  | 1.2e-05
 | Cc1c[nH]c2c1C13CC1CN(C(=O)c1cc4cc(NC(=O)c5cc6ccccc6[nH]5)ccc4[nH]1)C3=CC2=O (stereo unspecified) | 0.3 | 0.07 | 0.05 | 159 | 0.01 |  |  |  | 
 | Cc1c[nH]c2c1C13CC1CN(C(=O)c1ccc4ccccc4c1)C3=CC2=O (stereo unspecified) | 0.46 | 0 | 6 | 73 | 7 |  |  |  | 
 | COc1c(O)ccc2cc(C(=O)N3CC4CC45C3=CC(=O)c3[nH]cc(C)c35)[nH]c12 (stereo unspecified) | 0.63 | 0.037 | 0.05 | 55 | 0.1 |  |  |  | 1e-05
 | CCCCCC(=O)N1CC2CC23C1=CC(=O)c1[nH]cc(C)c13 (stereo unspecified) | 0.35 | 0 | 2 | 100 | 3 |  |  |  | 8e-06
 | Cc1c[nH]c2c1C13CC1CN(C(=O)c1cc4cc(NC(=O)c5ccccc5)ccc4[nH]1)C3=CC2=O (stereo unspecified) | 0.43 | 0.036 | 0.05 | 82 | 0.07 |  |  |  | 
 | Cc1c[nH]c2c1C13CC1CN(S(C)(=O)=O)C3=CC2=O (stereo unspecified) | 0.82 | 0 | 25 | 60 | 100 |  |  |  | 3e-06
 | COc1ccc2[nH]c(C(=O)N3CC4CC45C3=CC(=O)c3[nH]cc(C)c35)cc2c1 (stereo unspecified) | 0.47 | 0.022 | 0.05 | 95 | 0.01 |  |  |  | 1e-05
 | Cc1c[nH]c2c1C13CC1CN(C(=O)c1cc4cc(NC(=O)c5cc6ccccc6o5)ccc4[nH]1)C3=CC2=O (stereo unspecified) | 0.3 | 0.05 | 0.05 | 170 | 0.02 |  |  |  | 1e-05
 | Cc1c[nH]c2c1C13CC1CN(C(=O)c1cc4cc(NC(N)=O)ccc4[nH]1)C3=CC2=O (stereo unspecified) | 0.89 | 0.047 | 0.06 | 65 | 0.6 |  |  |  | 1e-05
 | Cc1c[nH]c2c1C13CC1CN(C(=O)c1ccccn1)C3=CC2=O (stereo unspecified) | 0.76 | 0 | 15 | 69 | 10 |  |  |  | 1.2e-05
 | COc1c(O)c2c(c3cc(C(=O)N4CCc5c4c(O)c(OC)c4[nH]c(C(=O)N6C[C@H]7C[C@@]78C6=CC(=O)c6[nH]cc(C)c68)cc54)[nH]c13)CCN2C(N)=O [(+)-CC-1065] | 0.39 | 0.28 | 0.1 | 62 | 0.07 |  |  |  | 
 | Cc1c[nH]c2c1C13CC1CN(C(=O)c1cc4ccccc4[nH]1)C3=CC2=O (stereo unspecified) | 0.45 | 0.036 | 0.4 | 90 | 0.2 |  |  |  | 1e-05
 | Cc1c[nH]c2c1C13CC1CN(C(=O)c1ccccc1)C3=CC2=O (stereo unspecified) | 0.63 | < 0.001 | 12 | 71 | 3 |  |  |  | 9e-06
 | Cc1c[nH]c2c1C13CC1CN(C(=O)c1cc4ccccc4n1C)C3=CC2=O (stereo unspecified) |  | 0.003 |  |  | 10 |  | 8 | 44 | 1e-05
 | Cc1c[nH]c2c1C13CC1CN(C(=O)c1cc4ccccc4s1)C3=CC2=O (stereo unspecified) | 0.41 | 0.007 | 0.8 | 100 | 0.3 |  |  |  | 1.1e-05
 | CCCCCC(=O)Nc1ccc2nc(C(=O)N3CC4CC45C3=CC(=O)c3[nH]cc(C)c35)ccc2c1 (stereo unspecified) | 0.15 |  | 21 | 127 | 100 |  |  |  | 
 | Cc1c[nH]c2c1C13CC1CN(S(=O)(=O)c1ccccc1)C3=CC2=O (stereo unspecified) | 0.58 |  |  |  | 900 |  |  |  | 
 | Cc1c[nH]c2c1C13CC1CN(C(=O)c1ccc(NC(=O)c4ccccc4)cc1)C3=CC2=O (stereo unspecified) | 0.42 | 0.011 | 0.5 | 83 | 0.5 |  |  |  | 
 | Cc1c[nH]c2c1C13CC1CN(C(=O)OC(C)(C)C)C3=CC2=O (stereo unspecified) | 0.35 | 0 |  |  | 300 |  |  |  | 5e-06
Stable | Cc1c[nH]c2c1C13CC1CN=C3C=C2O (stereo unspecified) | 0.87 | 0 | 10 |  | 900 | inactive |  |  | 
